Measurements collected from several papers.
Compare with care: the assays were run in different laboratories. Converted amounts (≈) assume the structure as drawn.

O=[N+]([O-])c1ccc(C2=[N+]([O-])c3ccccc3N3CCN=C23)cc1 — MIC50 (Clostridioides difficile; microbial growth): ≤ 0.06 µg/mL
COc1ccc(C[C@@H]2c3cc(Oc4cc(C[C@@H]5c6cc(O)c(OC)cc6CCN5C)ccc4O)c(OC)cc3CCN2C)cc1 — inhibition (Severe acute respiratory syndrome coronavirus 2; cytopathic effect, inhibitor; Vero C1008; 3.125 µM): 0%
CCN(CC)CCCC(C)Nc1ccnc2cc(Cl)ccc12 (stereo not drawn) — IC50 (Severe acute respiratory syndrome coronavirus 2; viral replication, inhibitor; Vero C1008): 1.58 µM
Nc1ccn([C@@H]2CS[C@H](CO)O2)c(=O)n1 — IC50 (Hepatitis B virus; viral replication, qPCR; HepG2.2.15; 14 days): 0.05 µM
CC(C)=CCc1c(O)ccc(C(=O)/C=C/c2ccc(O)cc2)c1O — inhibition (Severe acute respiratory syndrome coronavirus 2; cytopathic effect, inhibitor; Vero C1008; 12.5 µM): 0%
Cc1ncc([N+](=O)[O-])n1CCO — MIC90 (Clostridioides difficile; microbial growth): 0.25 µg/mL (≈ 1.46 µM)
Fc1ccc(-n2cc(CCCCN3CCC4(CC3)OCc3ccccc34)c3ccccc32)cc1 — IC50 (Severe acute respiratory syndrome coronavirus 2; viral replication; Vero C1008): 0.589 µM
CCc1ccc(NC(=O)c2cc3c(=O)n4ccccc4nc3n2C)cc1 — inhibition (Severe acute respiratory syndrome coronavirus 2; viral replication; Vero; 1 µM): 89.3%
CC(C)OC(=O)[C@H](C)N[P@](=O)(CO[C@H](C)Cn1cnc2c(N)ncnc21)Oc1ccccc1 — IC50 (Hepatitis B virus; viral replication; HepG2.2.15; 14 days): 0.05 µM
CN1CCN(CCc2ccc(Cl)c(Cl)c2)CC1 — IC50 (Severe acute respiratory syndrome coronavirus 2; viral replication, inhibitor; A549-ACE2): 2.51 µM
O=C(/C=C/c1ccc(O)c(O)c1/C=C/c1ccc(O)c(O)c1)O[C@H](Cc1ccc(O)c(O)c1)C(=O)O — inhibition (Severe acute respiratory syndrome coronavirus 2; cytopathic effect, inhibitor; Vero C1008; 100 µM): 58.3%
FC(F)(F)c1ccc2c(c1)N(CCCN1CCN(CCCl)CC1)c1ccccc1S2 — IC50 (Severe acute respiratory syndrome coronavirus 2; viral replication, inhibitor; A549-ACE2): 3.89 µM
C=C[C@@](C)(/C=C/c1ccc(O)cc1)CCC=C(C)C — inhibition (Severe acute respiratory syndrome coronavirus 2; cytopathic effect, inhibitor; Vero C1008; 12.5 µM): 0%
C=CCNC1=C2C[C@@H](C)C[C@H](OC)[C@H](O)[C@@H](C)/C=C(\C)[C@H](OC(N)=O)[C@@H](OC)/C=C\C=C(/C)C(=O)NC(=C(c3ccccc3)C1=O)C2=O — IC50 (ARPE-19; cell growth or viability, MTT): > 20 µM
[O-][N+]1=C(c2ccc(Cl)cc2)C2=NCCN2c2ccccc21 — MIC50 (Clostridioides difficile; microbial growth): 0.25 µg/mL (≈ 0.84 µM)
CN(CCc1ccc(Cl)c(Cl)c1)CCN1CCCC1 — IC50 (Severe acute respiratory syndrome coronavirus 2; viral replication; Vero C1008): 5.25 µM
O=C(O[C@@H]1Cc2c(O)cc(O)cc2O[C@@H]1c1cc(O)c(O)c(O)c1)c1cc(O)c(O)c(O)c1 — inhibition (Severe acute respiratory syndrome coronavirus 2; cytopathic effect; Vero C1008; 3.125 µM): 0%
Cc1cccn2c(=O)c3cc(C(=O)Nc4ccc(N(C)C)cc4)n(C)c3nc12 — inhibition (Severe acute respiratory syndrome coronavirus 2; viral replication; Vero; 0.1 µM): 63.6%
OC(CCN1CCCCC1)(c1ccccc1)C1CCCCC1 (stereo not drawn) — IC50 (Severe acute respiratory syndrome coronavirus 2; viral replication; A549-ACE2): 3.16 µM
CC(=O)c1cccc(NC(=O)c2cc3c(=O)n4ccccc4nc3n2C)c1 — inhibition (Severe acute respiratory syndrome coronavirus 2; viral replication; Vero; 1 µM): 93.7%
CCN(CCO)CCCC(C)Nc1ccnc2cc(Cl)ccc12 (stereo not drawn) — IC50 (Severe acute respiratory syndrome coronavirus 2; viral replication, inhibitor; A549-ACE2): 0.871 µM
